Experiment [1] relates to Chrysosporium keratinophilum. Description: Antimicrobial activity against Chrysosporium keratinophilum at 100 ug/mL after 72 hrs by well plate method. Conditions: read-out: IZ. It is filed as functional. In a few lines: (§1)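 Antifungal well-plate assay on Sabouraud dextrose agar using a 72 h old broth culture of the fungal strain. Wells were filled with compound dissolved in DMSO (100 or 50), and the zone of inhibition around each well was measured. […] served as reference.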

For experiment [2], the system named is Escherichia coli. The experiment can be described thus: Antimicrobial activity against Escherichia coli at 50 ug/mL after 24 hrs by well plate method. Conditions: read-out: IZ. It is filed as functional. In a few lines:
(§2)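 Agar well diffusion in nutrient agar. About 1 cm³ of a 24 h broth culture was placed in sterile dishes, and molten agar at 45 °C was poured over it and set. 6 mm wells were bored and filled with compound in DMSO (100 or 50). Plates were incubated 24 h at 37 °C, and the inhibition zone was read in mm. Duplicate runs, with standard deviation; amoxicillin as reference.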

The test system of experiment [3] is Staphylococcus aureus. Description: Antimicrobial activity against Staphylococcus aureus at 100 ug/mL after 24 hrs by well plate method. Conditions: read-out: IZ. It is filed as functional. In a few lines:
as §2

In experiment [4] the test system is Chrysosporium keratinophilum. The experiment can be described thus: Antimicrobial activity against Chrysosporium keratinophilum at 50 ug/mL after 72 hrs by well plate method. Conditions: read-out: IZ. It is filed as functional. An outline of the steps: as §1
For experiment [5], the system named is Candida albicans. The experiment can be described thus: Antimicrobial activity against Candida albicans at 100 ug/mL after 72 hrs by well plate method. Conditions: read-out: IZ. It is filed as functional. In a few lines:
as §1

In experiment [6] the test system is Candida albicans. Description: Antimicrobial activity against Candida albicans at 50 ug/mL after 72 hrs by well plate method. It counts as functional. Conditions: read-out: IZ. In a few lines:
as §1

Experiment [7] has as its system Nannizzia gypsea. The experiment can be described thus: Antimicrobial activity against Microsporum gypseum at 100 ug/mL after 72 hrs by well plate method. It is filed as functional. Conditions: read-out: IZ. An outline of the steps: as §1
For experiment [8], the system named is Nannizzia gypsea. Description: Antimicrobial activity against Microsporum gypseum at 50 ug/mL after 72 hrs by well plate method. It is filed as functional. The conditions noted are these: read-out: IZ. An outline of the steps: as §1
In experiment [9] the test system is Aspergillus flavus. Description: Antimicrobial activity against Aspergillus flavus at 100 ug/mL after 72 hrs by well plate method. It is filed as functional. Conditions: read-out: IZ.
For experiment [10], the system named is Aspergillus flavus. Description: Antimicrobial activity against Aspergillus flavus at 50 ug/mL after 72 hrs by well plate method. It counts as functional. The conditions noted are these: read-out: IZ.
The subject of experiment [11] is Staphylococcus aureus. Description: Antimicrobial activity against Staphylococcus aureus at 50 ug/mL after 24 hrs by well plate method. It is filed as functional. The conditions noted are these: read-out: IZ. In a few lines: as §2
The test system of experiment [12] is Bacillus subtilis. Description: Antimicrobial activity against Bacillus subtilis at 100 ug/mL after 24 hrs by well plate method. It counts as functional. The conditions noted are these: read-out: IZ. An outline of the steps:
as §2

Experiment [13] deals with Bacillus subtilis. Description: Antimicrobial activity against Bacillus subtilis at 50 ug/mL after 24 hrs by well plate method. Conditions: read-out: IZ. It counts as functional. An outline of the steps:
as §2

Experiment [14] deals with Salmonella typhi. Description: Antimicrobial activity against Salmonella typhi at 50 ug/mL after 24 hrs by well plate method. It counts as functional, Salmonella enterica subsp. enterica serovar Typhi. Conditions: Salmonella enterica, read-out: IZ. In a few lines:
(§3)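 Agar well diffusion in nutrient agar: about 1 cm³ of a 24 h broth culture placed in a sterile dish, molten agar at 45 °C poured over it and allowed to set. 6 mm holes cut with a sterile cork borer and filled with compound solution in DMSO. Incubated 24 h at 37 °C; inhibition zone diameter read in mm. Run in duplicate, standard deviation calculated.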

For experiment [15], the system named is Salmonella typhi. Description: Antimicrobial activity against Salmonella typhi at 100 ug/mL after 24 hrs by well plate method. It is filed as functional, Salmonella enterica subsp. enterica serovar Typhi. The conditions noted are these: Salmonella enterica, read-out: IZ. In a few lines:
as §3

The test system of experiment [16] is Escherichia coli. The experiment can be described thus: Antimicrobial activity against Escherichia coli at 100 ug/mL after 24 hrs by well plate method. It is filed as functional. Conditions: read-out: IZ. An outline of the steps:
as §2

Regarding `O=c1c2ccccc2c(Cc2nnc(-c3ccc(F)cc3)o2)nn1Cc1ccc(Cl)nc1`, the zone of inhibition at 100 µg/mL in experiment [1] is 1.5 mm; in the experiment with Staphylococcus aureus [3] it was 6 mm; with Candida albicans [5], 4.5 mm; in the experiment with Nannizzia gypsea [7], 6.5 mm; in the experiment on Aspergillus flavus [9], 4 mm; in the experiment on Bacillus subtilis [12], 5 mm. Besides, the zone of inhibition at 100 µg/mL with Salmonella typhi [15] was determined as 7.5 mm; in the experiment with Escherichia coli [16], 10 mm. In addition, the zone of inhibition at 50 µg/mL was 8 mm in the experiment on Escherichia coli [2]; 0 mm in [4]; 2.5 mm in the experiment with Candida albicans [6]; 4 mm with Nannizzia gypsea [8]; 2 mm with Aspergillus flavus [10]; 4 mm with Staphylococcus aureus [11]. Further, the zone of inhibition at 50 µg/mL in the experiment with Bacillus subtilis [13] and in the experiment with Salmonella typhi [14] was 3 mm throughout.
On to `O=c1c2ccccc2c(Cc2nnc(-c3ccc(Cl)cc3)o2)nn1Cc1ccc(Cl)nc1`, for which the zone of inhibition at 100 µg/mL in [1] amounted to 3 mm; with Staphylococcus aureus [3], 4.5 mm; in the experiment with Candida albicans [5] it was 5.5 mm; in the experiment with Nannizzia gypsea [7], 4 mm; with Aspergillus flavus [9], 5 mm; in the experiment on Bacillus subtilis [12] it was 7 mm. For the same molecule, the zone of inhibition at 100 µg/mL with Salmonella typhi [15] stood at 7.5 mm; with Escherichia coli [16], 8 mm. Further, the zone of inhibition at 50 µg/mL in the experiment with Escherichia coli [2] was 5 mm; in experiment [4] it was 1 mm; with Candida albicans [6], 3 mm; in the experiment on Nannizzia gypsea [8] it was 1 mm; with Aspergillus flavus [10], 2.5 mm; with Staphylococcus aureus [11], 1 mm. The zone of inhibition at 50 µg/mL in the experiment on Bacillus subtilis [13] was found to be 3.5 mm; with Salmonella typhi [14] it was 4 mm.
For the molecule `Cc1ccccc1-c1nnc(Cc2nn(Cc3ccc(Cl)nc3)c(=O)c3ccccc23)o1`, the zone of inhibition at 100 µg/mL came out at 1.5 mm in experiment [1]; 6.5 mm in the experiment on Staphylococcus aureus [3]; 3 mm in the experiment with Candida albicans [5]; 3 mm with Nannizzia gypsea [7]; 4 mm with Aspergillus flavus [9]; 2.5 mm in the experiment with Bacillus subtilis [12]. Moreover, the zone of inhibition at 100 µg/mL in the experiment on Salmonella typhi [15] turned out to be 3 mm; with Escherichia coli [16], 7 mm. In addition, the zone of inhibition at 50 µg/mL in the experiment with Escherichia coli [2] was determined as 4.5 mm; in experiment [4] it was 0 mm; with Candida albicans [6] it was 0 mm; in the experiment with Nannizzia gypsea [8], 1 mm; in the experiment with Aspergillus flavus [10] it was 1 mm; in the experiment with Staphylococcus aureus [11], 4.5 mm. For the same molecule, the zone of inhibition at 50 µg/mL in the experiment on Bacillus subtilis [13] amounted to 0 mm; in the experiment with Salmonella typhi [14], 1 mm.
For the molecule `O=c1c2ccccc2c(Cc2nnc(-c3ccsc3)o2)nn1Cc1ccc(Cl)nc1`, the zone of inhibition at 100 µg/mL in [1] is 10.5 mm; with Staphylococcus aureus [3], 11.5 mm; in the experiment with Candida albicans [5] it was 7.5 mm; in the experiment with Nannizzia gypsea [7], 11 mm; in the experiment with Aspergillus flavus [9], 7.5 mm; in the experiment on Bacillus subtilis [12], 6 mm. In addition, the zone of inhibition at 100 µg/mL with Salmonella typhi [15] and in the experiment with Escherichia coli [16] was 15.5 mm each time. Also, the zone of inhibition at 50 µg/mL in the experiment on Escherichia coli [2] turned out to be 10 mm; in [4], 6.5 mm; in the experiment on Candida albicans [6], 5.5 mm; with Nannizzia gypsea [8], 6.5 mm; in the experiment with Aspergillus flavus [10] it was 4 mm; with Staphylococcus aureus [11], 7 mm. For the same molecule, the zone of inhibition at 50 µg/mL in the experiment on Bacillus subtilis [13] came to 4 mm; with Salmonella typhi [14], 10 mm.
As to `O=c1c2ccccc2c(Cc2nnc(-c3ccc(Cl)nc3)o2)nn1Cc1ccc(Cl)nc1`, the zone of inhibition at 100 µg/mL was found to be 6.5 mm in experiment [1]; 10.5 mm in the experiment on Staphylococcus aureus [3]; 11.5 mm in the experiment on Candida albicans [5]; 7 mm in the experiment with Nannizzia gypsea [7]; 6.5 mm with Aspergillus flavus [9]; 8 mm in the experiment with Bacillus subtilis [12]. The results for the zone of inhibition at 100 µg/mL in the experiment with Salmonella typhi [15] and in the experiment with Escherichia coli [16] were 6.5 mm and 12.5 mm, respectively. Moreover, the zone of inhibition at 50 µg/mL with Escherichia coli [2] was 7.5 mm; in experiment [4], 4.5 mm; in the experiment with Candida albicans [6] it was 8.5 mm; in the experiment with Nannizzia gypsea [8], 4 mm; in the experiment on Aspergillus flavus [10] it was 3.5 mm; in the experiment on Staphylococcus aureus [11], 7.5 mm. Also, the zone of inhibition at 50 µg/mL in the experiment with Bacillus subtilis [13] was determined as 5.5 mm; in the experiment with Salmonella typhi [14], 2.5 mm.
Regarding `Cc1nnc(Cc2nn(Cc3cnc(Cl)s3)c(=O)c3ccccc23)o1`, the zone of inhibition at 100 µg/mL in experiment [1] was determined as 2.5 mm; with Staphylococcus aureus [3], 1 mm; with Candida albicans [5], 2.5 mm; in the experiment with Nannizzia gypsea [7], 3.5 mm; with Aspergillus flavus [9] it was 3 mm; in the experiment with Bacillus subtilis [12] it was 3 mm. Moreover, the zone of inhibition at 100 µg/mL came to 4.5 mm in the experiment with Salmonella typhi [15] and 5.5 mm in the experiment with Escherichia coli [16]. Besides, the zone of inhibition at 50 µg/mL with Escherichia coli [2] was determined as 2.5 mm; in experiment [4], 0 mm; in the experiment on Candida albicans [6], 1 mm; in the experiment with Nannizzia gypsea [8], 0 mm; with Aspergillus flavus [10], 1 mm; in the experiment with Staphylococcus aureus [11], 0 mm. Besides, the zone of inhibition at 50 µg/mL in the experiment on Bacillus subtilis [13] stood at 1 mm; in the experiment with Salmonella typhi [14], 2.5 mm.
For the molecule `O=c1c2ccccc2c(Cc2nnc(C(F)(F)F)o2)nn1Cc1cnc(Cl)s1`, the zone of inhibition at 100 µg/mL in experiment [1] turned out to be 5.5 mm; in the experiment with Staphylococcus aureus [3], 7 mm; in the experiment on Candida albicans [5], 3.5 mm; in the experiment on Nannizzia gypsea [7] it was 5.5 mm; with Aspergillus flavus [9], 4.5 mm; in the experiment with Bacillus subtilis [12] it was 5 mm. Moreover, the zone of inhibition at 100 µg/mL was 5.5 mm with Salmonella typhi [15] and 6.5 mm in the experiment on Escherichia coli [16]. Moreover, the zone of inhibition at 50 µg/mL in the experiment on Escherichia coli [2] came out at 3 mm; in [4], 2 mm; with Candida albicans [6], 0.5 mm; in the experiment with Nannizzia gypsea [8], 3 mm; in the experiment on Aspergillus flavus [10], 1.5 mm; in the experiment with Staphylococcus aureus [11], 4 mm. For the same molecule, the zone of inhibition at 50 µg/mL in the experiment with Bacillus subtilis [13] and in the experiment on Salmonella typhi [14] was 3 mm in each case.
For the molecule `O=c1c2ccccc2c(Cc2nnc(C3CC3)o2)nn1Cc1cnc(Cl)s1`, the zone of inhibition at 100 µg/mL amounted to 3.5 mm in experiment [1]; 4.5 mm in the experiment with Staphylococcus aureus [3]; 5.5 mm in the experiment on Candida albicans [5]; 7 mm in the experiment on Nannizzia gypsea [7]; 6 mm in the experiment on Aspergillus flavus [9]; 5.5 mm in the experiment with Bacillus subtilis [12]. Moreover, the zone of inhibition at 100 µg/mL with Salmonella typhi [15] came to 7.5 mm; in the experiment on Escherichia coli [16], 11.5 mm. Further, the zone of inhibition at 50 µg/mL turned out to be 9 mm with Escherichia coli [2]; 0.5 mm in experiment [4]; 3.5 mm in the experiment with Candida albicans [6]; 4.5 mm in the experiment on Nannizzia gypsea [8]; 3.5 mm with Aspergillus flavus [10]; 2 mm in the experiment with Staphylococcus aureus [11]. The zone of inhibition at 50 µg/mL was determined as 2 mm in the experiment with Bacillus subtilis [13] and 4 mm with Salmonella typhi [14].

For the origin of these results see ChEMBL document CHEMBL1275303, “Synthesis and antimicrobial activity of 2-substituted [4-(1,3,4-oxadiazol-2-yl methyl)] phthalazin-1(2H)-one derivatives” (2010).
